Assay results published in paper PMC4834512 (Innate Immunity, 2016).
Values joined by “and” are separate entries in the source; they are usually repeats but may differ in a detail not shown here. Identical values can stand only once.

What was measured:
plasma proteins [1] = conditions: assumed value from the literature; cited from earlier work
LPS from E. coli = test: LPS inactivation by PMB in plasma, LAL test; format: biochemical, Escherichia coli; conditions: 5 ng/ml LPS from E. coli, fresh human heparinized plasma, 60 min 37℃
Procedure, shortened: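 Fresh human heparinized plasma spiked with E. coli LPS (5 or 0.5 ng/ml) was incubated with test compound at 0, 10, 100, 250, 500 and 1000 ng/ml for 60 min at 37℃ in pyrogen-free glass vials. Endotoxin activity was read by kinetic chromogenic LAL test. ENC50 is the concentration reducing activity by 50% relative to LPS-spiked plasma without test compound.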

plasma proteins [2] = format: in vitro ADME, human
Procedure, shortened: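 Fresh citrate-anticoagulated plasma from three donors was spiked with 1 µg/ml test compound. Aliquots were centrifuged (10,000 g, 20 min) through ultrafiltration membranes of 10, 30, 50 or 100 kDa MMCO, and filtrates were stored at −20℃. Drug in filtrates was measured by competitive ELISA (detection limit 1 ng/ml; samples diluted into 0–100 ng/ml range). Total protein was measured by automated analyser. The same filtration was run in 0.9% NaCl to check binding to the filter.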

## Polymyxin B [PMB]
Plasma proteins [1]
  Plasma protein binding of PMB: up to 90%
LPS from E. coli
  ENC50 (endotoxin neutralizing concentration): 381 ng/mL and < 400 ng/mL
Plasma proteins [2]; 100 kDa MMCO, citrate plasma, 1 µg/ml PMB, ultrafiltration 10,000 g 20 min, ELISA, mean ± SD n = 3
  PMB % of + control in filtrate: 25 ± 13%
Plasma proteins [2]; membranes with smaller pores than 100 kDa MMCO (10, 30, 50 kDa)
  PMB-content of filtrates compared with a PMB-solution without plasma: < 10%
